Results reported in ChEMBL document CHEMBL1649436, “Antiviral activity of MK-4965, a novel nonnucleoside reverse transcriptase inhibitor” (Antimicrob Agents Chemother, 2009).

Tests used:
[1] = system: Human immunodeficiency virus 1; assay: Antiviral activity against HIV1 isolate R8 harboring wild type reverse transcriptase infected in human MT4 cells assessed as inhibition of viral replication after 72 hrs in presence of 50% human serum; format: functional; details: Human immunodeficiency virus 1, isolate R8, MT4, 72 h
Outline: (§1)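 Multiple-cycle assay: MT-4 cells (2.5 × 10^5) infected with R8-based virus at low MOI, no inhibitor, 24 h at 37°C, 5% CO2; washed, reseeded at 5 × 10^4 cells in RPMI 1640 with 10% FBS or 50% type AB human serum; threefold serial dilutions from 833 nM to 0.32 nM; 72 h; p24 in medium by AlphaScreen; EC95 = lowest concentration giving ≥95% p24 reduction versus untreated.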

[2] = system: Human immunodeficiency virus 1; assay: Antiviral activity against HIV1 isolate R8 harboring reverse transcriptase K103N and Y181C mutant infected in human MT4 cells assessed as inhibition of viral replication after 72 hrs in presence of 10% FBS; format: functional; details: Human immunodeficiency virus 1, isolate R8, MT4, 72 h; outline: as §1
[3] = system: Human immunodeficiency virus 1; assay: Antiviral activity against HIV1 isolate R8 harboring reverse transcriptase K103N mutant infected in human MT4 cells assessed as inhibition of viral replication after 72 hrs in presence of 50% human serum; format: functional; details: Human immunodeficiency virus 1, isolate R8, MT4, 72 h; outline: as §1
[4] = system: Human immunodeficiency virus 1; assay: Antiviral activity against HIV1 isolate R8 harboring reverse transcriptase K103N mutant infected in human MT4 cells assessed as inhibition of viral replication after 72 hrs in presence of 10% FBS; format: functional; details: Human immunodeficiency virus 1, isolate R8, MT4, 72 h; outline: as §1
[5] = system: Human immunodeficiency virus 1; assay: Antiviral activity against HIV1 isolate R8 harboring reverse transcriptase Y181C mutant infected in human MT4 cells assessed as inhibition of viral replication after 72 hrs in presence of 50% human serum; format: functional; details: Human immunodeficiency virus 1, isolate R8, MT4, 72 h; outline: as §1
[6] = system: Human immunodeficiency virus 1; assay: Antiviral activity against HIV1 isolate R8 harboring reverse transcriptase K103N and Y181C mutant infected in human MT4 cells assessed as inhibition of viral replication after 72 hrs in presence of 50% human serum; format: functional; details: Human immunodeficiency virus 1, isolate R8, MT4, 72 h; outline: as §1
[7] = system: Human immunodeficiency virus 1; assay: Antiviral activity against HIV1 isolate R8 harboring reverse transcriptase Y181C mutant infected in human MT4 cells assessed as inhibition of viral replication after 72 hrs in presence of 10% FBS; format: functional; details: Human immunodeficiency virus 1, isolate R8, MT4, 72 h; outline: as §1
Plasma [8] = assay: Plasma protein binding in healthy human at 200 mg/kg; format: ADME, organism-based; set-up: dose 200 mg/kg; details: in vivo
Plasma [9] = assay: Plasma protein binding in HIV1 infected patient; format: ADME, cell-free; details: human
[10] = system: Human immunodeficiency virus 1; assay: Antiviral activity against HIV1 isolate R8 harboring wild type reverse transcriptase infected in human MT4 cells assessed as inhibition of viral replication after 72 hrs in presence of 10% FBS; format: functional; details: Human immunodeficiency virus 1, isolate R8, MT4, 72 h; outline: as §1
[11] = system: Human immunodeficiency virus 1; assay: Antiviral activity against HIV1 isolate R8 harboring reverse transcriptase M230L mutant relative to drug-sensitive HIV1 CNDO; format: functional
[12] = system: Human immunodeficiency virus 1; assay: Antiviral activity against HIV1 isolate R8 harboring reverse transcriptase L100I and K103N mutant relative to drug-sensitive HIV1 CNDO; format: functional
[13] = system: Human immunodeficiency virus 1; assay: Antiviral activity against HIV1 isolate R8 harboring reverse transcriptase K101P mutant relative to drug-sensitive HIV1 CNDO; format: functional
[14] = system: Human immunodeficiency virus 1; assay: Ratio of EC95 for HIV1 isolate R8 harboring reverse transcriptase K103N and Y181C mutant in presence of 50% human serum to EC95 for HIV1 isolate R8 harboring wild type reverse transcriptase in presence of 50% human serum; format: functional
Outline: (§2)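 Ratios of EC95 values from the MT-4 multiple-cycle assay: R8 variants infected 24 h at low MOI, then reseeded in RPMI 1640 with 10% FBS or 50% type AB human serum with threefold dilutions (833–0.32 nM) for 72 h; p24 by AlphaScreen; EC95 = lowest concentration cutting p24 ≥95% versus untreated controls.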

[15] = system: Human immunodeficiency virus 1; assay: Antiviral activity against HIV1 isolate R8 harboring reverse transcriptase Y181I mutant relative to drug-sensitive HIV1 CNDO; format: functional
[16] = system: Human immunodeficiency virus 1; assay: Antiviral activity against HIV1 isolate R8 harboring reverse transcriptase F227C mutant relative to drug-sensitive HIV1 CNDO; format: functional
[17] = system: Human immunodeficiency virus 1; assay: Ratio of EC95 for HIV1 isolate R8 harboring reverse transcriptase K103N mutant in presence of 50% human serum to EC95 for HIV1 isolate R8 harboring wild type reverse transcriptase in presence of 50% human serum; format: functional; outline: as §2
[18] = system: Human immunodeficiency virus 1; assay: Ratio of EC95 for HIV1 isolate R8 harboring reverse transcriptase Y181C mutant in presence of 50% human serum to EC95 for HIV1 isolate R8 harboring wild type reverse transcriptase in presence of 50% human serum; format: functional; outline: as §2
[19] = system: Human immunodeficiency virus 1; assay: Antiviral activity against HIV1 isolate R8 harboring reverse transcriptase Y181C and K103N mutant relative to drug-sensitive HIV1 CNDO; format: functional

Structure (SMILES) | EC95 [1] | EC95 [2] | EC95 [3] | EC95 [4] | EC95 [5] | EC95 [6] | EC95 [7] | Activity (Plasma [8]) | Activity (Plasma [9]) | EC95 [10] | fold change (FC) [11] | fold change (FC) [12] | fold change (FC) [13] | fold change (FC) [14] | fold change (FC) [15] | fold change (FC) [16] | fold change (FC) [17] | fold change (FC) [18] | fold change (FC) [19]
O=C1Nc2ccc(Cl)cc2[C@@](C#CC2CC2)(C(F)(F)F)O1 [EFAVIRENZ] | 38 nM | 322 nM | 1730 nM | 245 nM | 89 nM | 3390 nM | 8.4 nM | > 99.5% | > 99.5% | 3.8 nM |  |  |  |  |  |  |  |  | 
Cc1cc(C#N)cc(C)c1Oc1nc(Nc2ccc(C#N)cc2)nc(N)c1Br [ETRAVIRINE] | 38 nM | 56 nM | 43 nM | 6 nM | 266 nM | 542 nM | 26 nM | > 99.5% | > 99.5% | 4 nM | > 10 | > 10 | > 10 | 14 | > 10 | > 10 | 1.1 | 7 | > 10
